Screening data from PubChem.
Only some compounds are listed: those with a hit (about 1.7% of all), similar ones and a draw of the others.
EBNA-1 inh = EBNA-1 DNA-binding inhibitors, primary screen, biochemical, fluorescence polarization; 300,000 compounds, 0.34% hits; AID 1950, 2009; inhibition, % at 14.8 µM; in the data active = inhibition above about 28%
PP1 inh = PP1-alpha phosphatase inhibitors, primary screen, counter-screen for PP5 inhibitor project, biochemical, fluorescence, OMFP substrate, single point | Serine/threonine-protein phosphatase PP1-alpha catalytic subunit (Homo sapiens), P62136 | purified PP1alpha | inhibition, % at 6.7 µM | 320,000 compounds, 0.9% hits | AID 2235, 2010;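 active = inhibition above the mean inhibition of all tested compounds plus 3 SD, computed separately for each screening campaign, cut at about 15% in these data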
Target sequence (P62136 whole entry, looked up): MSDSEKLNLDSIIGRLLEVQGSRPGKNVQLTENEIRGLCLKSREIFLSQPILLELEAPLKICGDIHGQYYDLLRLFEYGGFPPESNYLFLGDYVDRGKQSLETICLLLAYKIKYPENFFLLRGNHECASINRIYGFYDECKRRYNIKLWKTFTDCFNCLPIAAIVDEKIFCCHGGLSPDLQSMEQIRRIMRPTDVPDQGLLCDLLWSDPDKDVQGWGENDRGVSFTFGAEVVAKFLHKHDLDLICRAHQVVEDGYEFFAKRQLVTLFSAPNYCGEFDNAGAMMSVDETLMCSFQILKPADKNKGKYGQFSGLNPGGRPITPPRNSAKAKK
PP5 inh = PP5 phosphatase inhibitors, primary screen, biochemical, fluorescence. 320,000 compounds, 0.18% hits. inhibition, % at 6.7 µM. AID 1987, 2009. purified PP5c, OMFP substrate fluorescence;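 active = inhibition above the campaign's mean inhibition across all tested compounds plus 3 SD, cut at about 9.5% in these data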;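 note: 0% = DMSO only and 100% = 100 µM cantharidin control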
core dimer inh = inhibitors of HCV core protein dimerization, primary screen, biochemical, TR-FRET, high-throughput; TR-FRET GST/Flag-core106 dimerization, 1536-well; inhibition, % at 5 µM; 300,000 compounds, 0.33% hits;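 active = inhibition above the mean of all tested compounds plus 3 SD, set per screening campaign, cut at about 45% in these data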
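Assay system – GST-tagged and Flag-tagged HCV core protein residues 1-106 · Quantity – core106 proteins, GST 13.5 nM and Flag 17 nM · Benchmarks – unlabelled core106 and no-GST-core106 wells · Read-out basis – percent inhibition of core106 dimerization signal · Detection – time-resolved FRET, ex 340 nm, em 617 and 671 nm · Schedule – 4 h at 22.5 °C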
ZTA counter = ZTA (EBV) inhibition in EBNA-1 counter-screen. P03206. ZTA-DNA binding, fluorescence polarization. inhibition, % at 11 µM. 320,000 compounds, 0.15% hits. AID 2234; in the data active = inhibition above about 33%
Target sequence (P03206 whole entry, looked up): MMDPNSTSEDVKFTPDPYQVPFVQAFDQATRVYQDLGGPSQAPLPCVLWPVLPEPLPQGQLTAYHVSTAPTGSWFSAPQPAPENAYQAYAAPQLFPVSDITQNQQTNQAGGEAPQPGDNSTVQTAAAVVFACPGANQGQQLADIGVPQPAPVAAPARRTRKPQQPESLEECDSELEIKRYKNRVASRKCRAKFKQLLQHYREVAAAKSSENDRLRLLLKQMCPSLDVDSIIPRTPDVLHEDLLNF
PP5 inh confirm = PP5 phosphatase inhibitors, confirmation, biochemical, fluorescence, human. AID 2331, 2010. 460 compounds, 22% hits. shares compounds with PP5 inh. inhibition, % at 6.7 µM. Purified PP5, fluorogenic phosphatase substrate; in the data active = inhibition above about 9.5%
PP1 counter 3x = PP1 phosphatase inhibitors, counter-screen for PP5 inhibitor project, biochemical, fluorescence, triplicate; PP1 enzyme, fluorescent phosphatase substrate; 460 compounds, 4% hits; shares compounds with PP5 inh; inhibition, % at 6.7 µM; in the data active = inhibition above about 16%
Starred values were filed as active, the others as inactive; · = not tested or not shown.

SMILES | EBNA-1 inh | PP1 inh | PP5 inh | core dimer inh | ZTA counter | PP5 inh confirm | PP1 counter 3x
CCN(CC)CC(=O)NN(Cc1ccccc1)c1ccccc1 | -7 | 0 | 2 | -4 | 4 | · | ·
CCCN(CC1CC1)c1nc(N)c2c(N)nc(OC)cc2c1C#N | -18 | 4 | 12* | -13 | -22 | 39* | 5
NC(=O)c1cccc(-c2cc(Nc3ccc(OC(F)(F)F)cc3)ncn2)c1 | -11 | 10 | 10* | -18 | -19 | 6 | 9
O=C(c1cccc(C(F)(F)F)c1)N1CCC(O)(CS(=O)(=O)Cc2ccccc2Cl)CC1 | 3 | -1 | 11* | -3 | 9 | -3 | -4
COCC(=O)N(Cc1cc2cccc(C)c2[nH]c1=O)c1ccccc1 | 0 | -3 | 10.0* | 9 | -14 | -2 | -3
COc1cc(OC)c2c(N)c(C#N)c(C(F)(F)C(F)(F)F)nc2c1 | 7 | -1 | 2 | 43 | 4 | · | ·
Cc1c(-c2cc(Br)ccc2O)nc2cc3c(cc2c1C)OCO3 | -11 | 2 | 0 | 7 | -13 | · | ·
Cc1cc(C(=O)N2C(C)CCCC2C)no1 (stereo not given) | 12 | 0 | -2 | 10 | 16 | · | ·
O=C(CC1C(=O)NCCN1C(=O)Nc1ccc(F)cc1)Nc1ccc(F)cc1 (stereo not given) | -2 | 2 | 9.7* | -2 | 9 | -5 | -1
Cc1cc(C)c2nc(Cl)c(Cl)nc2c1 | -10 | 4 | 1 | 6 | -3 | · | ·
CC(C)NC(=O)Cn1c(SCC(=O)NC2CCCC2)nc2ccccc21 | -1 | -2 | 0 | 4 | -9 | · | ·
CN(C)C(=O)Cn1c(SCC(=O)NC2CCCCC2)nc2ccccc21 | 1 | -2 | 10.0* | 0 | 3 | -1 | -2
CC(=O)Nc1ccc(NC2=C/C(=N/S(=O)(=O)c3cccs3)c3ccccc3C2=O)cc1 | -4 | 3 | 14* | 4 | 23 | 32* | 0
Cc1cc(C(=O)N(C2CCCCC2)C2CCCCC2)no1 | -1 | -10 | 9.7* | -4 | 2 | -4 | -4
CCOC(=O)CN1CCc2c(C)nc3c(-c4ccc(OC)c(OC)c4)cnn3c21 | -10 | 3 | 12* | -22 | 4 | -1 | -1
CC1(C)CC(=O)C2=C(C1)c1c(ccc3ccccc13)NC2c1ccc(OCC(=O)O)cc1 (stereo not given) | -1 | -2 | 9.8* | 9 | -4 | -2 | 1
COc1ccc(C(C(=O)NC(C)(C)C)N(Cc2cccnc2)C(=O)CCC(=O)Nc2cc(C)on2)cc1 (stereo not given) | -7 | -3 | 0 | -3 | -9 | · | ·
CC(C)Oc1cc(NC(=O)CS(=O)CC(=O)Nc2cccc(C(F)(F)F)c2)c(Cl)cc1Cl (stereo not given) | -21 | 12 | 13* | 0 | 0 | 5 | 5
COc1ccc(C(=O)NNC(=O)CCc2ccccc2OC)cc1 | -18 | -4 | 16* | -2 | -10 | -4 | -3
COc1cc(OC)c(C2C(C(=O)Nc3ccc(C)cc3C)=C(C)Nc3ncnn32)cc1OC (stereo not given) | -13 | 2 | 15* | 6 | -1 | -3 | -3
CCCOC(=O)c1ccc(Oc2c(-c3ccc(O)cc3O)n[nH]c2C)cc1 | -21 | 1 | 16* | 1 | -7 | 4 | 6
Cc1ccc(OCCn2cc(/C=N/NC(=O)c3ccncc3)c3ccccc32)cc1 | 1 | 8 | 9.9* | 4 | -2 | 1 | 3
O=C(CN1C(=O)c2ccccc2C1=O)Nc1cccc(Cl)c1 | 3 | -4 | 0 | 4 | -2 | · | ·
CCCOC(=O)c1c(-c2ccc(C)cc2C)csc1NC(=O)C1C2CCC(O2)C1C(=O)O (stereo not given) | 6 | 3 | 11* | 16 | 16 | -1 | 5
Cc1ccc(NC(=O)c2ccccc2F)cc1S(=O)(=O)N1CCCCCC1 | 2 | -3 | 11* | -2 | 5 | 0 | -1
SMILES | EBNA-1 inh | PP1 inh | PP5 inh | core dimer inh | ZTA counter | PP5 inh confirm | PP1 counter 3x
COc1ccc(N2CCN(CC(=O)Nc3ccc(C)c(C)c3)CC2)cc1 | 5 | 2 | 1 | 11 | 13 | · | ·
CC(=C/c1ccco1)/C=N/NC(=O)CSc1nnc(SCc2ccc(C)cc2)s1 | 10 | 11 | 2 | 24 | 0 | · | ·
COc1ccc2nc(NC(=O)CCc3cc(OC)c(OC)c(OC)c3)sc2c1 | 3 | -1 | -2 | 0 | -10 | · | ·
CC1(C)C=Cc2c(ccc3c2OC[C@H](c2ccc(O)cc2O)C3)O1 | · | 4 | 9.6* | · | 6 | 8 | 5
CC(=O)C1=C(c2ccc(Br)cc2)C(=O)c2ccccc2C1=O | -1 | 8 | 11* | -18 | -16 | 10* | 5
O=C1O[C@@H]([C@H](O)CO)C(O)=C1O | 6 | -2 | -5 | 16 | 11 | · | ·
CCCCCCOc1ccc(C(=O)O)cc1 | -13 | -5 | 2 | 0 | -8 | · | ·
Cc1cc(C(=O)N/N=C(\CCC(=O)O)c2cccs2)c2ccccc2n1 | 3 | -2 | -2 | 0 | 12 | · | ·
COc1cccc(CNC(=O)CCC2CCCN(C(=O)c3ccc(OC)c(F)c3)C2)c1 (stereo not given) | 3 | -3 | -2 | -1 | 2 | · | ·
O=C(NNC(=O)c1ccccc1[N+](=O)[O-])c1csc(N2CCOCC2)n1 | -5 | -4 | 0 | 0 | 4 | · | ·
Cc1cc(C2(c3ccc(O)c(C)c3)C(=O)Nc3ccccc32)ccc1O | -6 | 8 | 16* | 13 | -4 | 6 | 5
O=C(CS(=O)CC(=O)NC12CC3CC(CC(C3)C1)C2)Nc1ccc(F)cc1 (stereo not given) | -13 | 2 | 4 | 1 | 2 | · | ·
CN1CCN(CC(=O)NN(Cc2ccccc2)c2ccccc2)CC1 | 3 | -2 | 12* | -1 | 9 | 2 | -4
CC(C)Oc1cc(NC(=O)CS(=O)CC(=O)N(C)C)c(Cl)cc1Cl (stereo not given) | 5 | -2 | 3 | -3 | -2 | · | ·
Cc1ccc(NC2=C/C(=N/S(=O)(=O)c3cccs3)c3ccccc3C2=O)cc1C | -10 | 2 | 2 | -13 | 6 | · | ·
Cc1cc(C)c2nc(SC(C)C#N)cc(C)c2c1 (stereo not given) | 6 | 4 | 3 | 4 | 4 | · | ·
CCN(CC)CCCNC(=O)C1CCN(C(=O)c2oc3cc4sc(N(C)C)nc4cc3c2C)CC1 | -12 | -2 | 3 | 0 | -4 | · | ·
Cc1ccccc1NC1=C/C(=N\S(=O)(=O)c2cccs2)c2ccccc2C1=O | 8 | 2 | 15* | 8 | 15 | 51* | 4
